Reference: ChEMBL document CHEMBL2321726, “Identification of selective inhibitors for human neuraminidase isoenzymes using C4,C7-modified 2-deoxy-2,3-didehydro-N-acetylneuraminic acid (DANA) analogues” (J Med Chem, 2013)

Tests used:
[1] = target: T1, Sialidase-4 (Homo sapiens, UniProt Q8WWR8); test: Inhibition of human neuraminidase 4 using 4MU-NANA as substrate after 30 mins by fluorescence assay
T1 sequence (Q8WWR8 whole entry): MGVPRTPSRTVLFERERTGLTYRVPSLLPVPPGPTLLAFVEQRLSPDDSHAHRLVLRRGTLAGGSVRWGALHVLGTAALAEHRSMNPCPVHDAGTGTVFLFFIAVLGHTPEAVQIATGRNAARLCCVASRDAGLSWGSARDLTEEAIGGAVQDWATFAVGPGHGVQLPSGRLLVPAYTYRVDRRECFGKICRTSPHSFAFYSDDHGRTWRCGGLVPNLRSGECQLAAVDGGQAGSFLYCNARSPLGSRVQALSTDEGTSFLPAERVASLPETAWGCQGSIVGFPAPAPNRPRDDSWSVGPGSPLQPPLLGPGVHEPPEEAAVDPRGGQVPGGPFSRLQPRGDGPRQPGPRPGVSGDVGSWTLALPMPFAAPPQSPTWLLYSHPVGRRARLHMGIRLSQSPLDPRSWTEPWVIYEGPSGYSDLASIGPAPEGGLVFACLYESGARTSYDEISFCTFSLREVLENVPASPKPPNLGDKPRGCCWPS
How it was run: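 GST-fusion enzyme, assayed in 0.1 M sodium acetate pH 4.5. Inhibitor diluted 3-fold serially from 1 mM final, incubated 15 min at 37 °C with enzyme, then 4MU-NANA (50 μM final) 30 min at 37 °C. Four replicates; IC50 from nonlinear regression.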

[2] = target: T2, Sialidase-3 (Homo sapiens, UniProt Q9UQ49); test: Inhibition of human neuraminidase 3 expressed in Escherichia coli using 4MU-NANA as substrate after 30 mins by fluorescence assay
T2 sequence (Q9UQ49 whole entry): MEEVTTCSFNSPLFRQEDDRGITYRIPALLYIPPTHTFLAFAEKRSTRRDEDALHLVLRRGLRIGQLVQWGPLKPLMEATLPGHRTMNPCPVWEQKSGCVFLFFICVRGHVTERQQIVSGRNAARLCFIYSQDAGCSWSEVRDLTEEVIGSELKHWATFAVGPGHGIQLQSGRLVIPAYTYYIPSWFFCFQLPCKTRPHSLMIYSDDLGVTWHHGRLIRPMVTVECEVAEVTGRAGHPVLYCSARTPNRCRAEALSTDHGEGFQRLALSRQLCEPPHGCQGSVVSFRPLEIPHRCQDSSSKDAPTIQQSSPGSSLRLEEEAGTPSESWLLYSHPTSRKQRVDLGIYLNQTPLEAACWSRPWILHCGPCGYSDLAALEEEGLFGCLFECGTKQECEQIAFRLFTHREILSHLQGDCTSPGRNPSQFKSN
How it was run: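 Enzyme made in E. coli as N-terminal MBP fusion. 0.1 M sodium acetate pH 4.5. 3-fold serial inhibitor dilutions from 1 mM final, 15 min preincubation with enzyme at 37 °C, then 4MU-NANA 50 μM final for 30 min at 37 °C. Glycinate pH 10.7 stop, fluorescence 365/445 nm. Quadruplicate points; IC50 by nonlinear regression.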

[3] = target: Sialidase-1 (Homo sapiens, UniProt Q99519); test: Inhibition of human neuraminidase 1 using 4MU-NANA as substrate after 30 mins by fluorescence assay
How it was run: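 NEU1 purified per earlier protocol as complex with β-galactosidase and cathepsin A. 0.1 M sodium acetate, pH 4.5. Inhibitor in 3-fold serial dilutions from 1 mM final, preincubated with enzyme 15 min at 37 °C. 4MU-NANA (50 μM final) added, 30 min at 37 °C. Four replicates; IC50 by nonlinear regression.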

[4] = target: Neuraminidase (Vibrio cholerae, UniProt Q5IB64); test: Inhibition of Vibrio cholerae neuraminidase
[5] = target: T2, Sialidase-3; test: Inhibition of human neuraminidase 3 expressed in Escherichia coli using 4MU-NANA as substrate measured for every 30 seconds for 60 mins by fluorescence assay
How it was run: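 Product formation at 37 °C read every 30 s for 60 min (ex 365/em 445 nm). Initial linear rates; Lineweaver–Burk slopes plotted against inhibitor concentration and fitted for Ki.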

SMILES | IC50 [1] [µM] | IC50 [2] [µM] | IC50 [3] [µM] | IC50 [4] [µM] | Ki [5] [µM]
CC(=O)N[C@H]1[C@H](CNc2ccccc2)OC(C(=O)O)=C[C@@H]1N | > 1000 | 540 | > 1000 | > 1000 | –
CC(=O)N[C@H]1[C@H](CNc2ccccc2)OC(C(=O)O)=C[C@@H]1O | > 1000 | 370 | > 1000 | > 1000 | –
CC(=O)N[C@H]1[C@H](CNCc2ccccc2)OC(C(=O)O)=C[C@@H]1O | > 1000 | > 1000 | > 1000 | 470 | –
CC(=O)N[C@H]1[C@H](CNNCc2ccc(-c3ccccc3)cc2)OC(C(=O)O)=C[C@@H]1O | 200 | 70 | > 1000 | > 1000 | –
CC(=O)N[C@H]1[C@H]([C@H](O)[C@H](O)CO)OC(C(=O)O)=C[C@@H]1N=[N+]=[N-] | 1000 | 54 | 360 | 540 | –
CC(=O)N[C@@H]1[C@@H](N=[N+]=[N-])C=C(C(=O)O)O[C@H]1CNc1ccccc1 | 300 | 440 | > 1000 | > 1000 | –
CC(=O)N[C@@H]1[C@@H](N=[N+]=[N-])C=C(C(=O)O)O[C@H]1CNc1ccc(-c2ccccc2)cc1 | 210 | 50 | > 1000 | > 1000 | –
CC(=O)N[C@@H]1[C@@H](N=[N+]=[N-])C=C(C(=O)O)O[C@H]1CNOCc1ccccc1 | > 1000 | 24 | > 1000 | 550 | 8
CC(=O)N[C@@H]1[C@@H](N=[N+]=[N-])C=C(C(=O)O)O[C@H]1CN(Cc1ccccc1)OCc1ccccc1 | 350 | 24 | > 1000 | > 1000 | –
CC(=O)N[C@@H]1[C@@H](N=[N+]=[N-])C=C(C(=O)O)O[C@H]1CNNc1ccccc1 | > 1000 | 20 | > 1000 | > 1000 | 11
CC(=O)N[C@H]1[C@H]([C@H](O)[C@H](O)CO)OC(C(=O)O)=C[C@@H]1N | 720 | 180 | > 1000 | > 1000 | –
CC(=O)N[C@H]1[C@H]([C@H](O)[C@H](O)CO)OC(C(=O)O)=C[C@@H]1O [NEU5AC2EN] | – | 6.3 | – | 170 | 2.2
